Screens (PubChem BioAssay)
Hits are enriched below; roughly 2.7% of the tested compounds scored in any of these assays.
M18AAP inhibitor = blocks P. falciparum M18 aspartyl aminopeptidase | AID 1822 | actives 1.2% (n = 290,000) | recombinant PfM18AAP, H-Glu-NHMec fluorogenic cleavage | inhibition, % at 7.35 µM;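 active means inhibition above the campaign mean inhibition over all tested compounds plus 3 SD, cut at about 28% in these data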;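 further: 0% = plate median of test compound wells and 100% = 2 mM ZnCl2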
TNF death inh = TNF-alpha cell death inhibition in Jurkat FADD-/- cells; Jurkat FADD-/- TNF necroptosis rescue, ATP luminescence, 24 h; 0 = TNF only, 100 = no-TNF cells; activation (protection from cell death), % at 10 µM; actives 0.068% (n = 220,000);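 active means activation, meaning protection from cell death, of at least 50% relative to plate controls; inactive means activation below 50%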;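 further: necroptosis triggered by 40 ng/mL TNF-alpha added together with compound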
L929 necroptosis = L929 zVAD cell death inhibition | L929 zVAD necroptosis rescue, ATP luminescence, 24 h; with zVAD 60 µM | viability rescue, % at 10 µM | actives 0.38% (n = 220,000) | AID 1377;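 active means activation, scaled between plate controls, above about 75%, limit read from the data; inactive means activation under that limit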;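 further: 0% = zVAD with DMSO and 100% = DMSO alone without zVAD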
Wee1 degr inh = inhibitors of human Wee1 degradation | P30291 | HeLa Luc-Wee1K328M stability, luciferase luminescence; 100% = proteasome inhibitor MG132 effect | reporter increase, % at 5 µM | actives 1.2% (n = 220,000);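 active means activation above the mean of all tested compounds plus 3 SD, set per screening run, cut at about 8.8% in these data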;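 further: cells exposed to compound for 20 h before luminescence read; 0% = DMSO alone and 100% = MG132 at 30 µM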
p97 inhibitor = blocks human p97 ATPase activity. recombinant p97 ATPase, Kinase-Glo ATP luminescence, 3 h. inhibition, % at 8 µM. actives 0.42% (n = 220,000); in the data active means inhibition above about 15%;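 further: 0% = DMSO vehicle and 100% = wells lacking enzyme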
Target sequence (P55072 whole entry, looked up): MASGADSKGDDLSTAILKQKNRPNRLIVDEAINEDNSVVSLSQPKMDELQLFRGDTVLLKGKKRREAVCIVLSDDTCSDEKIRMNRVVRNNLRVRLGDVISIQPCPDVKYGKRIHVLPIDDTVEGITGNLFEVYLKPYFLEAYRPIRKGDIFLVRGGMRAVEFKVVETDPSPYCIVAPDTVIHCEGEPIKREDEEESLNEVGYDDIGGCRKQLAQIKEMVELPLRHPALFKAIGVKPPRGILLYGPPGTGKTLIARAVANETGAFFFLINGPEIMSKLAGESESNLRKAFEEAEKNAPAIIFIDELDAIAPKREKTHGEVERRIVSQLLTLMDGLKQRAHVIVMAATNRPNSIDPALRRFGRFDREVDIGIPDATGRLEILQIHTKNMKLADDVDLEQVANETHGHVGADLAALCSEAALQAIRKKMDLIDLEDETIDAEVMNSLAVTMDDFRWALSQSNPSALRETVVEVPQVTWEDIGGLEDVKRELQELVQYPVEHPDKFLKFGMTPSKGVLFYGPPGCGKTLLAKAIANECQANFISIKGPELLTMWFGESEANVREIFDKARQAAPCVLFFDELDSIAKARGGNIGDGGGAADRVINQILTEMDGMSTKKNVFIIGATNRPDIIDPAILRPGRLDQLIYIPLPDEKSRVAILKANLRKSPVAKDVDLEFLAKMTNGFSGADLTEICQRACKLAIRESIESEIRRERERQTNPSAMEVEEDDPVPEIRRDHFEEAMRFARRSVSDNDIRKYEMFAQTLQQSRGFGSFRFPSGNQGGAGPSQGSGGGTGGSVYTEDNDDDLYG
RBBP9 inh = blocks human serine hydrolase RBBP9; O75884; recombinant RBBP9, FP-Rh probe fluorescence polarization; inhibition, % at 7.94 µM; actives 0.2% (n = 220,000); AID 1515;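 active means inhibition above the campaign mean of all tested compounds plus 3 SD, cut at about 14% in these data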;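 further: plate controls were DMSO wells with RBBP9 for no effect and wells lacking RBBP9 protein for full effect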
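Test system: recombinant human RBBP9; Timing: 30 min then 45 min, 25 °C; Detection: fluorescence polarization; Control set: RBBP9 with DMSO as uninhibited control, no-protein wells as full inhibition; Compound dosing: one concentration, 7.94 µM nominal, 0.794% DMSO; Probe or stimulus: FP-Rh activity-based probe, 375 nM before mixing.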
* marks the source's active call; other numbers are inactive results; · = no result given.

SMILES	M18AAP inhibitor	TNF death inh	L929 necroptosis	Wee1 degr inh	p97 inhibitor	RBBP9 inh
Cc1ccc(F)c(NC(=O)/C(C#N)=C(\O)c2ccc(C(C)(C)C)cc2)c1	-3	1	5	2	6	-10
C=CCc1cccc(/C=N/n2cnnc2)c1O	30*	0	0	4	5	6
Cc1cccc2c(N)c3c(nc12)N(C)CC3	31*	·	·	·	·	·
Cc1cc(=O)[nH]c(N/N=C/c2cccs2)n1	11	1	0	0	4	-5
CSc1ccccc1C(=O)Nc1ncn[nH]1	5	·	·	·	·	·
O=C(CCC1CCCN(C(=O)c2ccccc2Cl)C1)N1CCN(c2ccccn2)CC1 (centres undefined)	7	·	·	·	·	·
CC(C)c1ccc(-c2nnc(SCC(=O)NC3CC3)n2C)cc1	4	·	·	·	·	·
CCN(C(=O)CCc1nnc2ccc(NCc3ccco3)nn12)c1ccccc1	29*	·	·	·	·	·
CCOC(=O)NN1C(=O)c2ccccc2NC1c1ccccn1 (centres undefined)	30*	0	1	2	2	-13
Cc1ccc(NNC(=O)Nc2ccc(Cl)cc2)nn1	32*	-1	0	2	6	3
O=S(=O)(NCc1csc(-c2cccs2)n1)c1cccc(C(F)(F)F)c1	-10	-1	0	-3	-7	-5
Cc1nc(N)sc1-c1csc(Nc2cccc(C(=O)O)c2)n1	29*	·	·	·	·	·
Cc1cccn2c(=O)c3cc(C(N)=S)c(=N)n(CCCOC(C)C)c3nc12	6	-10	0	15*	1	-4
COc1ccc2[nH]c(=O)c(CN(C(=O)C3CCCO3)c3ccc(C)c(C)c3)cc2c1 (centres undefined)	-14	-1	1	9.4*	-11	-12
CC(=O)c1cccc(CN2CCCC(CCC(=O)NCc3ccccc3F)C2)c1 (centres undefined)	-10	2	-1	-2	1	-2
COc1cccc(OC)c1OCCN(C)C	31*	0	0	0	6	-3
CC(C1CC1)N(Cc1ccccc1)C(=S)Nc1ccccc1 (centres undefined)	1	-1	0	9.6*	3	-5
Cc1ccccc1NN=Nc1nc2c([nH]1)c(=O)n(C)c(=O)n2C	-3	-2	2	12*	4	-10
NC(=O)C1CCN(C(=O)CCC(=O)N2CCOc3ccc(Cl)cc32)CC1	-2	·	·	·	·	·
COCC1CCCCC1OS(N)(=O)=O (centres undefined)	4	·	·	·	·	·
CCCN(C(=O)CCSc1ccc(F)cc1)c1c(N)n(Cc2ccccc2)c(=O)[nH]c1=O	-16	·	·	·	·	·
O=C(O)CCC(=O)N1CCCC1	-8	1	2	9.9*	3	-4
C=CCc1cccc(/C=N/NC(=O)C[n+]2ccccc2)c1O	29*	·	·	·	·	·
O=C(O)c1ccc(/C=N/NC(=O)c2ccc(F)cc2)cc1	-6	1	-1	-2	-2	-9
COc1ccc(-c2ccc(NS(=O)(=O)c3cc([N+](=O)[O-])ccc3C)cc2)nn1	4	·	·	·	·	·
SMILES	M18AAP inhibitor	TNF death inh	L929 necroptosis	Wee1 degr inh	p97 inhibitor	RBBP9 inh
Cn1c(CSc2nc3ccccc3s2)n[nH]c1=S	30*	0	2	0	1	0
O=C1CC(CCC(=O)NC2CC2)c2ccccc2N1 (centres undefined)	-18	0	1	9.0*	-6	-6
COc1ncccc1C(=O)N1CCCC(N2CCN(c3cccc(Cl)c3)CC2)C1 (centres undefined)	0	·	·	·	·	·
CCOC(=O)c1sc2cccc(F)c2c1N	-13	-2	0	33*	-1	-12
Cc1cc(N2CCN(c3ccccc3)CC2)nc(-c2ccccc2)n1	8	-3	0	-3	-2	-1
Cc1ccc(C)c(/C=N/n2cc(-c3ccccc3)[nH]c2=S)c1	29*	-6	-1	4	2	-9
COc1ccc([N+](=O)[O-])cc1NC(=O)/C=C/C(=O)O	-11	1	0	4	1	-4
CC(C)c1ccc2nc3sc(C(=O)N4CCc5ccccc5C4)c(N)c3cc2c1	8	-1	1	1	1	-6
COCCCNC(=S)NNC(=O)c1ccccn1	16	2	2	1	3	2
O=C1CS/C(=N/N=C/c2c[nH]c3ccccc23)N1	2	-1	1	2	-1	-12
CCOC(=O)C1=NN(C(=O)c2ccccc2)C(O)(c2ccc(C)cc2)C1 (centres undefined)	1	0	0	15*	-8	-11
O=c1[nH][nH]c2c(N=Cc3ccccc3O)ccc(F)c12	18	-13	-1	4	40*	4
CN(C)CCn1c(SCc2ccccc2C#N)nc2c(sc3ccccc32)c1=O	5	·	·	·	·	·
COc1cccc2c1C(=O)c1c(O)c3c(c(O)c1C2=O)C[C@@](O)(C(C)=O)C[C@@H]3O[C@H]1C[C@H](N)[C@H](O)[C@H](C)O1	8	-29	65	-4	-4	27*
c1ccc(C2=Nc3ccccc3OC2)cc1	31*	10	19	-1	8	-9
O=C(N/N=C/c1ccc(-c2cccc([N+](=O)[O-])c2)o1)c1ccc([N+](=O)[O-])cc1	2	0	0	9.2*	0	-3
Cc1nc2ccc(NC(=S)N3CCN(c4ccccn4)CC3)cc2nc1C	7	-4	-1	9.0*	7	-3
Cc1ccc(N2CC(C(=O)Nc3ccc4c(c3)OCO4)CC2=O)cc1C (centres undefined)	-7	·	·	·	·	·
CN(C)S(=O)(=O)N1CCN(c2ccc([N+](=O)[O-])c(N3CCCCC3)c2)CC1	0	0	0	-2	-2	-5
Oc1ccc(/C=N/NC(=S)N2CCOCC2)cc1	33*	-1	1	0	2	-1
O=C(NNc1ccccc1)/C(=C\c1cccnc1)NC(=O)c1ccccc1	-25	0	-1	8	1	-6
CCOC(=O)CN1C(=O)C(CC)Oc2ccccc21 (centres undefined)	-10	0	0	17*	4	-3
NC(=O)[C@H](Cc1cc2ccccc2s1)NC(=O)[C@@H]1CC2(CC(c3cccc(NC(=O)[C@@H]4CCC(=O)N4)c3)=NO2)CN1C(=O)/C=C/Sc1ccccc1 (some centres undefined)	-5	4	3	-1	17*	-25
CCCCCc1cccnc1	-2	2	0	2	10	6
Cc1ccc2c(C(=O)CN3CCSCC3)c(C)[nH]c2c1	0	0	0	3	-1	-1
Cc1ccc(C(=O)Nc2c(-c3cccs3)c(=O)c3ccccc3n2C)cc1	-6	-4	0	9.1*	2	-7
